Reference: ChEMBL document CHEMBL1817661, “Combining carbochips and mass spectrometry to study the donor specificity for the Neisseria meningitidis β1,3-N-acetylglucosaminyltransferase LgtA” (Bioorg Med Chem Lett, 2011)
Activity calls are given as the source filed them. No cut-off for these calls is given here.

How the values were obtained:
[1] = target: T1, Beta 1,3 N-acetylglucosaminyltransferase (Neisseria meningitidis) (UniProt Q8KHG4); test: Ratio of Vmax to Km for Neisseria meningitidis beta1,3-N-acetylglucosaminyltransferase LgtA assessed as enzyme catalyzed glycosylation using lactose as substrate after 2 to 30 mins by SAMDI analysis
T1 sequence (whole entry): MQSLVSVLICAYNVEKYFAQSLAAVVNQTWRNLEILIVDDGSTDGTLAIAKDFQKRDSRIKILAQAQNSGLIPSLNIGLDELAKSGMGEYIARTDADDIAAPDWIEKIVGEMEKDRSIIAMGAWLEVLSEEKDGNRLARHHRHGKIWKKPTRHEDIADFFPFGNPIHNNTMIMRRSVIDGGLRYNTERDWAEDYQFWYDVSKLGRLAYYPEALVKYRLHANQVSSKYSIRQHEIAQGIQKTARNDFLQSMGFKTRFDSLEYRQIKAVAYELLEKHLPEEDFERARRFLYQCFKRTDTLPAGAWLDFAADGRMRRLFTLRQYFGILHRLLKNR
Procedure, shortened: (§1)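 Solution-phase reactions: LgtA with lactose azide acceptor (10 mM) and UDP-sugar donor at five concentrations (1–10 mM), 30 °C. Sets stopped at 12 time points. Aliquots mixed with copper bromide and DIPEA and immobilized on monolayer islands (20 min). Yield comes from product/substrate SAMDI peak intensities. Initial velocities are slopes of linear fits of yield vs time. Apparent Km and Vmax are taken from a reciprocal plot.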

[2] = target: T1, Beta 1,3 N-acetylglucosaminyltransferase (Neisseria meningitidis); test: Activity of Neisseria meningitidis beta1,3-N-acetylglucosaminyltransferase LgtA assessed as enzyme catalyzed glycosylation using self-assembled monolayers having lactoside as acceptor at 2 mM after 5 to 120 mins by SAMDI MS assay
Procedure, shortened: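 Gold islands (2 mm) carry a monolayer of lactose (10% density) with tri(ethylene glycol) groups. Each donor analog (2 mM) is mixed with LgtA in assay buffer, applied to an island, and incubated in a humidified chamber at 30 °C. Times were 5, 10, 15, 20, 30, 40, 60 and 120 min. Arrays were rinsed with water and ethanol, matrix was applied, and relative glycosylation product was read by SAMDI MS.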

[3] = substrate: CC(=O)N[C@H]1[C@@H](OP(=O)(O)OP(=O)(O)OC[C@H]2O[C@@H](n3ccc(=O)[nH]c3=O)[C@H](O)[C@@H]2O)O[C@H](C)[C@@H](O)[C@@H]1O; test: (§2) Activity of Neisseria meningitidis beta1,3-N-acetylglucosaminyltransferase LgtA assessed as enzyme catalyzed glycosylation using lactose as substrate after 2 to 30 mins by SAMDI analysis; procedure, shortened: as §1
[4] = substrate: CC(=O)N[C@H]1[C@@H](OP(=O)(O)OP(=O)(O)OC[C@H]2O[C@@H](n3ccc(=O)[nH]c3=O)[C@H](O)[C@@H]2O)O[C@H](C)[C@H](O)[C@@H]1O; test: as §2; procedure, shortened: as §1
[5] = substrate: CC(=O)N[C@H]1[C@@H](OP(=O)(O)OP(=O)(O)OC[C@H]2O[C@@H](n3ccc(=O)[nH]c3=O)[C@H](O)[C@@H]2O)O[C@H](CO)C[C@@H]1O; test: as §2; procedure, shortened: as §1
[6] = substrate: CCC(=O)N[C@H]1[C@@H](OP(=O)(O)OP(=O)(O)OC[C@H]2O[C@@H](n3ccc(=O)[nH]c3=O)[C@H](O)[C@@H]2O)O[C@H](CO)[C@@H](O)[C@@H]1O; test: as §2; procedure, shortened: as §1

CC(=O)N[C@H]1[C@@H](OP(=O)(O)OP(=O)(O)OC[C@H]2O[C@@H](n3ccc(=O)[nH]c3=O)[C@H](O)[C@@H]2O)O[C@H](C)[C@H](O)[C@@H]1O
Vmax/Km [1]: 0.038 min⁻¹

CC(=O)N[C@H]1[C@@H](OP(=O)(O)OP(=O)(O)OC[C@H]2O[C@@H](n3ccc(=O)[nH]c3=O)[C@H](O)[C@@H]2O)O[C@H](CO)C[C@@H]1O
Vmax/Km [1]: 0.029 min⁻¹

CC(=O)N[C@@H]1[C@H](OP(=O)(O)OP(=O)(O)OC[C@H]2O[C@@H](n3ccc(=O)[nH]c3=O)[C@H](O)[C@@H]2O)O[C@@H](CO)[C@H](O)[C@H]1O (stereo in doubt; 8)
Vmax/Km [1]: 0.065 min⁻¹

CC(=O)N[C@@H]1[C@H](OP(=O)(O)OP(=O)(O)OC[C@H]2O[C@@H](n3ccc(=O)[nH]c3=O)[C@H](O)[C@@H]2O)O[C@@H](CO)[C@H](O)[C@H]1O (stereo in doubt; 1)
Vmax/Km [1]: 1.15 min⁻¹

[N-]=[N+]=NCC(=O)N[C@H]1[C@@H](OP(=O)(O)OP(=O)(O)OC[C@H]2O[C@@H](n3ccc(=O)[nH]c3=O)[C@H](O)[C@@H]2O)O[C@H](CO)[C@@H](O)[C@@H]1O
Activity [2]: inactive

CCC(=O)N[C@H]1[C@@H](OP(=O)(O)OP(=O)(O)OC[C@H]2O[C@@H](n3ccc(=O)[nH]c3=O)[C@H](O)[C@@H]2O)O[C@H](CO)[C@@H](O)[C@@H]1O
Vmax/Km [1]: 0.005 min⁻¹

CC(=O)N[C@H]1[C@@H](OP(=O)(O)OP(=O)(O)OC[C@H]2O[C@@H](n3ccc(=O)[nH]c3=O)[C@H](O)[C@@H]2O)O[C@H](C)[C@@H](O)[C@@H]1O
Activity [2]: Active
Vmax/Km [1]: 0.259 min⁻¹

B1: Beta 1,3 N-acetylglucosaminyltransferase (Neisseria meningitidis), Q8KHG4 (protein)
chain: MQSLVSVLICAYNVEKYFAQSLAAVVNQTWRNLEILIVDDGSTDGTLAIAKDFQKRDSRIKILAQAQNSGLIPSLNIGLDELAKSGMGEYIARTDADDIAAPDWIEKIVGEMEKDRSIIAMGAWLEVLSEEKDGNRLARHHRHGKIWKKPTRHEDIADFFPFGNPIHNNTMIMRRSVIDGGLRYNTERDWAEDYQFWYDVSKLGRLAYYPEALVKYRLHANQVSSKYSIRQHEIAQGIQKTARNDFLQSMGFKTRFDSLEYRQIKAVAYELLEKHLPEEDFERARRFLYQCFKRTDTLPAGAWLDFAADGRMRRLFTLRQYFGILHRLLKNR
Km [3]: 1.32 mM
Vmax [3]: 0.343 mM/min
Km [4]: 3.05 mM
Vmax [4]: 0.115 mM/min
Km [5]: 3.28 mM
Vmax [5]: 0.097 mM/min
Km [6]: 21.1 mM
Vmax [6]: 0.11 mM/min
